Screening data: PubChem, SRMLSC
H69AR growth 86K: blocks growth of human H69AR lung tumor cells; viability, % at 10 µM; H69AR lung tumor viability, ATP luminescence, 72 h; stronger effect = lower value; AID 598; hit rate 6% among 85,000;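 active = viability at or below 40%; inactive = viability above 40%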;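 note: multidrug resistant small cell line overexpressing MRP-1 efflux transporter; 100% = mean luminescence of untreated control wells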
Fibroblast inh: blocks proliferation of human lung fibroblasts; LL 47 human lung fibroblast viability, ATP luminescence; stronger effect = lower value; viability, % at 10 µM; hit rate 1.1% among 85,000; AID 719;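 active = viability at or below 50% in the single dose screen; inactive = viability above 50%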;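 note: compound exposure lasted 72 h before the ATP readout; 100% = median luminescence of untreated cell-only wells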
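Benchmarks: Cell-only wells, no compound | Test system: LL 47 human lung fibroblasts, passage 12 or lower | Input: 1,150 cells/well | Measured by: CellTiter-Glo luminescence measuring cellular ATP | Medium: IMEM, 15% FBS supplement | Schedule: Overnight attachment after seeding, then 72 h compound exposure at 37 °C | Doses: Compound addition at 0.1% DMSO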
PTEN del growth: PTEN-deleted cell growth suppression; HCT116 PTEN-null viability, CellTiter-Glo, 60 h; stronger effect = lower value; viability, % at 10 µM; hit rate 1.2% among 140,000;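 active = viability at or below a set limit, 4 SD under the median of all tested compounds, cut at about 3.7% in these data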;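 note: PTEN knockout HCT116 line with beta catenin targeted HCT116 as companion control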
HCT116 bCat-KO: beta-catenin-lacking colon tumor cell growth suppression; HCT116 beta-catenin knockout viability, CellTiter-Glo, 60 h; stronger effect = lower value; AID 818; hit rate 1.5% among 140,000; viability, % at 10 µM;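 active = viability at or under a set limit, the compound median less 4 SD, cut at about 6% in these data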;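 note: 0% = Hyamine 1622 control at 20 µM and 100% = untreated cell control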
HUVEC prolif 384: blocks proliferation of human endothelial cells; viability, % at 10 µM (by protocol); hit rate 1.1% among 86,000; AID 648; HUVEC proliferation, CellTiter-Glo luminescence, 72 h; stronger effect = lower value;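 active = viability at or below 30%; inactive = viability above 30%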;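 note: 100% = median luminescence of DMSO-only cell control wells on each plate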
The depositor's hits bear a star; . = no result shown. Shown is part of a subset that was picked to be rich in hits.

SMILES	H69AR growth 86K	Fibroblast inh	PTEN del growth	HCT116 bCat-KO	HUVEC prolif 384
CCOC(=O)c1c(-c2ccc(C)o2)csc1NC(=O)CSc1nncs1	31*	97	92	100	89
CC(C)C[C@H](NC(=O)OC(C)(C)C)c1n[nH]c(=S)n1N	.	.	107	96	.
CCc1nnc(N2C(=O)c3ccc(Oc4ccc([N+](=O)[O-])cc4)cc3C2=O)s1	.	.	100	96	.
Cc1nc2ccc(Cl)cc2nc(C)/c1=N\O	5.6*	91	100	98	87
COCCN(C(=O)CCl)C(C(=O)NC1CCCCC1)c1ccccc1C (centres undefined)	.	.	3.2*	5.2*	.
COc1ccc2c(c1)c(=O)oc1cc(OCC(=O)NC3CCCCC3)ccc12	19*	105	80	95	66
Cc1cccc(OCC(=O)Nc2cc(C)c(C)cc2O)c1	84	105	100	89	89
O=c1[nH]c2cc3c(cc2cc1C(c1nnnn1CC1CCCO1)N1CCCCCC1)OCCO3 (centres undefined)	68	96	96	93	95
Cc1ccccc1OCc1nc2ccccc2c(=O)n1/N=C/c1cn[nH]c1-c1ccc(Br)cc1	.	.	2.7*	19	.
Nc1nc(-c2ccccc2)cc(-c2ccccc2O)n1	42	81	17	17	17*
CCOC(=O)C1=c2/c(=C/c3ccccc3OC)c(N)c(C#N)n2C(=O)C(c2ccccc2OC)S1 (centres undefined)	3.4*	55	.	20	27*
O=C(CN1CCN(S(=O)(=O)c2ccc(F)cc2)CC1)Nc1ccc2c(c1)OCCO2	100	103	91	82	94
O=C(O)c1ccccc1SC1CC(=O)N(C2CCCCC2)C1=O (centres undefined)	36*	98	82	82	95
Cc1nn(-c2ccccc2)c2sc(C(=O)NC3CC3)cc12	95	90	84	83	91
Cc1cccc(C)c1NCc1nnc(SCC(=O)Nc2nc(-c3ccccc3)cs2)n1-c1ccccc1	.	.	57	54	.
COC(=O)c1[nH]c2cc(C)ccc2c1NC(=O)CN1CCCc2ccccc21	.	.	4	5.5*	.
CCOC(=O)C1CCN(CC(=O)Nc2cc(C)nn2-c2nc3ccccc3s2)CC1	28*	94	79	75	73
NNC(=O)CNC(c1ccccc1)c1cc(Br)ccc1NC(=O)c1ccccc1Br (centres undefined)	.	.	77	89	.
CCCc1nnc(NC(=O)c2c(O)c3cccc4c3n(c2=O)CCC4)s1	6.0*	97	.	.	108
COc1cccc(C(=O)/C=C/Nc2cc(C)ccc2O)c1	8.9*	91	70	66	69
O=C(NC(NC(=S)Nc1ccccc1C(=O)O)C(Cl)(Cl)Cl)c1cccc([N+](=O)[O-])c1 (centres undefined)	.	.	104	101	.
COC(=O)c1ccc(NC(=O)CSCc2ccccc2C)cc1	85	104	91	98	107
CCOC(=O)C1=C(C)NC(=S)N(C(C)=O)C1c1ccc(Cl)cc1 (centres undefined)	70	90	0.9*	1.1*	78
O=C(Cc1cccc2ccccc12)N/N=C/c1ccc(Sc2nc3ccccc3s2)o1	.	.	51	71	.
Cc1ccc2c(c1)C1NC(=S)NC(C)(O2)C1C(=O)Nc1ccc(Cl)cc1 (centres undefined)	.	.	78	74	.
SMILES	H69AR growth 86K	Fibroblast inh	PTEN del growth	HCT116 bCat-KO	HUVEC prolif 384
CCOC(=O)c1c(C)[nH]c(C(=O)OCC(=O)Nc2ccc(OCC)cc2)c1C	.	.	98	90	.
S=c1[nH]nc(C2CCCCC2)n1/N=C/c1cccs1	.	.	112	100	.
COC(=O)/C(=C1/Oc2cc(C)oc(=O)c2S1)C(F)(F)F	.	.	3.2*	3.6*	.
CC(C)n1nc(C(=O)Nc2nc3ccc(S(C)(=O)=O)cc3s2)c2ccccc2c1=O	92	50*	29	29	107
COc1ccc(C(c2nnnn2C2CCCC2)N2CCC(C)CC2)c(OC)c1 (centres undefined)	62	93	64	64	101
Cc1cccc(NN=C2c3ccccc3-c3ccccc32)c1	.	.	82	82	.
CCC(c1nnnn1Cc1ccco1)N(Cc1ccccc1OC)Cc1cc2cc(C)ccc2[nH]c1=O (centres undefined)	79	86	40	55	81
CC(NC(=O)c1ccccc1)c1nc2ccccc2n1Cc1ccc(C#N)cc1 (centres undefined)	70	93	89	78	102
C=CCn1c(SCc2nc3ccccc3c(=O)[nH]2)nnc1-c1cc2cc(Cl)ccc2o1	17*	92	76	70	65
COc1cccc(-c2nc(-c3ccc(NC(=O)c4cccnc4)cc3)no2)c1	26*	100	87	87	101
COc1ccc(-c2nnc(Nc3nc4c(OC)cccc4s3)o2)c(OC)c1	33*	50	6	3.7*	20*
Cc1ccccc1OCCSc1nnc(-c2cccnc2)n1N	.	.	82	86	.
CCOC(=O)c1cnc(SC2CC(=O)N(c3ccc(C)cc3)C2=O)nc1N (centres undefined)	98	90	107	95	96
Cc1ccc(-c2nnc(N3CCN(C(=O)c4ccco4)CC3)c3ccccc23)cc1	54	84	49	53	80
CC(C)(C)NC(=O)CSc1ncnc2c1nnn2Cc1ccccc1Cl	3.0*	59	3.2*	4.1*	89
c1ccc(-n2ncc3c(NCc4ccco4)ncnc32)cc1	28*	92	58	55	73
COC(=O)c1[nH]c2ccc(Br)cc2c1NC(=O)CN1CCN(C2CCCCC2)CC1	2.9*	16*	1.8*	1.7*	5.7*
CCCCCCCCCC(=O)N/N=C(\C)c1cccnc1	90	91	94	91	106
COc1cc(C(=O)N/N=C(\c2ccccc2)c2ccccn2)cc(OC)c1OC	.	.	3.8*	4.8*	.
CC(C(=O)OCC(=O)c1cccc([N+](=O)[O-])c1)N1C(=O)C2C3CCC(C3)C2C1=O (centres undefined)	.	.	103	97	.
Oc1ccc(Br)cc1-c1cc(-c2ccc(Cl)cc2)n[nH]1	54	39*	3.3*	3.7*	8.1*
COC(=O)CSc1ccccc1C(=O)OC	94	92	103	124	90
CCCCCOP(=O)(OCCCCC)C1(NS(=O)(=O)c2ccccc2)C=CC(=O)c2ccccc21 (centres undefined)	19*	87	70	85	61
Cc1cc(C)c2ccc(N)nc2c1O	14*	9.4*	5	3.8*	76
CCOC(=O)c1ccc(N/C=C\C(=O)c2cccc(OC)c2)cc1	.	.	83	76	.
COC(=O)c1ccc(CNC(=O)COC(=O)C2CCC(C(C)(C)C)CC2)cc1 (centres undefined)	.	.	88	95	.
CCc1ccc(C(=O)/C=C/c2ccc([N+](=O)[O-])o2)cc1	2.6*	15*	1.5*	1.9*	21*
